Screening data: PubChem, Broad Institute
FGF22 binding – binders of human FGF22 protein, primary screen, FGF22 synaptogenesis inhibitor project, biophysical, thermal shift, single point; recombinant FGF22 thermal shift, SYPRO orange fluorescence; percent of sucrose octasulfate shift, DMSO zero; Fibroblast growth factor 22 (Homo sapiens), Q9HCT0; AID 651658, 2012; activity (Tm shift, normalised), % at 9.99 µM; 340,000 compounds, 1.5% hits;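 active = mean Tm shift, scaled 0 neutral to 100 positive control, at about 1.3% or above, every replicate too, limit read from the data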
Target sequence (Q9HCT0 whole entry, looked up): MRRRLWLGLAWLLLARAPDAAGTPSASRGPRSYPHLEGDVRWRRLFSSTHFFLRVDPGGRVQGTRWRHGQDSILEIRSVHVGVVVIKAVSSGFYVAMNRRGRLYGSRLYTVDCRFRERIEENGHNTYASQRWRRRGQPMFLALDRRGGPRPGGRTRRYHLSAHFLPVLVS
PglD inh – C. jejuni PglD acetyltransferase inhibitors, primary screen, biochemical, DTNB colorimetric, single point | UDP-N-acetylbacillosamine N-acetyltransferase PglD (Campylobacter jejuni) | inhibition, % at 12.5 µM | purified PglD enzyme, DTNB colorimetric CoA detection | 360,000 compounds, 0.098% hits; in the data active = inhibition above about 16%, passing the limit was not always enough
Cneo AK release – Cryptococcus neoformans cell lysis inducers, primary screen, AK release luminescence, single concentration; lysis activity, % at 15 µM; 360,000 compounds, 0.2% hits; C. neoformans lysis, adenylate kinase release luminescence, 4 h; normalised: neutral wells 0, clomiphene wells 100;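 active = mean lysis activity across replicates of at least 80%, whatever share of replicates individually reach that level; inactive = mean lysis activity below 80%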
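Material: C. neoformans cells; Schedule: 4 h static compound exposure, 37 °C, read 1 h post-reagent; Measured by: adenylate kinase release luminescence; Read-out: signal increase indicating cell lysis; Controls: Clomiphene as positive lysis control.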
PGC1a acetyl inh – inhibitors of PGC1a acetylation signal, primary screen, cell-based, U2OS, AlphaScreen, inhibitor mode | AlphaScreen anti-acetyl-lysine; with virally co-expressed GCN5 acetyltransferase | inhibition, % at 15.6 µM | 350,000 compounds, 0.17% hits | AID 651687, 2012;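 active = every replicate shows inhibition of at least 40%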
Ecoli rRNA inh – reduced GFP signal of wild-type E. coli, primary screen, bacterial rRNA inhibitor project, GFP/RFP fluorescence, OD600, single point; GFP signal change (wild-type ribosome), % (no concentration beside the values); E. coli WT GFP vs humanized-ribosome RFP mutants, 24 h; active compounds read low; DMSO median 0, no signal -100; 350,000 compounds, 1.6% hits; AID 720706, 2013;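 active = significant combined selectivity score with lowered wild-type GFP, culture density cut under 30%, mutant RFP and density less affected; inactive = any of these conditions unmet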
Vif inh – HIV Vif self-association inhibitors, primary screen, imaging, HEK293T, single point | HEK293T cells, Vif self-association by quenched fluorescence, 24 h | inhibition, % at 7.49 µM | 340,000 compounds, 0.35% hits | AID 602346, 2012; in the data active = inhibition above about 50%, passing the limit was not always enough
A number is an active result; – = inactive; · = not tested or not shown. Shown are actives, neighbours in structure and some others; about 2.9% of the full set was active somewhere.

SMILES | FGF22 binding | PglD inh | Cneo AK release | PGC1a acetyl inh | Ecoli rRNA inh | Vif inh
O=C(C[C@@H]1C=C[C@@H](NC(=O)Nc2cc(F)ccc2F)[C@H](CO)O1)NCCCN1CCOCC1 | – | – | 103 | – | – | ·
COc1ccccc1CNC(=O)CSc1ccc(Br)cc1 | · | · | · | · | · | –
CCOc1ccc(NC(C)=O)cc1 | – | – | – | – | · | –
O=C1NC[C@@H](CCCCN2C[C@H](Cc3ccccc3)N(CC3CCCCC3)C(=O)C2=O)N(Cc2ccccc2)C1=O | 5.4 | · | · | · | – | ·
CO[C@@H]1CN(C)C(=O)c2cc(NC(=O)C3CC3)ccc2OC[C@H](C)N(Cc2nccs2)C[C@@H]1C | – | – | – | – | – | ·
CC(C)Cc1ccc(C(C)C(N)=Nc2ccc(O)cc2)cc1 (stereo not drawn) | – | – | – | – | -44 | –
O=C(CCCN1C(=O)/C(=C\c2cccc(Br)c2)SC1=S)Nc1ccc(C(=O)O)cc1 | – | – | – | – | – | 77
CCC(=O)N(C)C[C@H]1Oc2cc(C3=CCCCC3)ccc2S(=O)(=O)N([C@@H](C)CO)C[C@H]1C | · | · | · | – | – | ·
CCN(CC)CCOC(=O)C(Cc1ccco1)Cc1cccc2ccccc12 (stereo not drawn) | – | – | – | – | -34 | –
CN1CCN(C(=O)C[C@H]2CC[C@@H]3[C@H](COC[C@@H](O)CN3C(=O)Nc3ccc4c(c3)OCO4)O2)CC1 | – | – | – | – | – | ·
Cc1[nH]c2ccccc2c1/C=N/NC(=O)c1cccs1 | – | · | · | · | -24 | –
NC(=O)CSc1nccn1Cc1ccc2c(c1)OCO2 | – | – | – | – | – | –
CC(O)CNCc1ccc(Cl)cc1Cl (stereo not drawn) | 45 | · | · | · | – | –
CN(C)S(=O)(=O)c1ccc(NC(=O)CCNC(=O)c2ccc([N+](=O)[O-])cc2)cc1 | 43.2 | · | · | – | – | –
CC(=O)N1CCCN(Cc2cn(-c3ccc(C)cc3)nc2-c2ccc(F)cc2)CC1 | 43 | · | · | · | – | –
C=CCOc1ccccc1CN1CCC(CO)(CCOc2ccccc2)CC1 | 43 | – | – | – | – | –
CN(C)CCCC1Sc2ccccc2Sc2ccccc21 (stereo not drawn) | – | · | · | – | -46 | –
CCC/C(O)=C1\C(=O)CC(C)(C)CC1=NCc1ccccc1 | – | · | · | – | -22 | –
O=C(NNc1ccc([N+](=O)[O-])cc1[N+](=O)[O-])C1C2CCCCC21 (stereo not drawn) | – | · | · | · | – | –
Cc1sc2ncnc(Sc3ccccc3C(=O)Nc3ccc(Br)cc3)c2c1C | – | – | – | – | · | –
Cc1ccccc1CC1(CO)CCCN(Cc2c(C)nn(C)c2Cl)C1 (stereo not drawn) | 44 | · | · | · | – | –
COc1cccc(-c2ccc3c(c2)[C@@H]2[C@@H](CCN2S(=O)(=O)c2ccccc2OC)[C@H](CO)N3C)c1 | – | – | – | – | – | ·
O=C(CC(CC(=O)c1ccccc1)c1ccccn1)c1ccccc1 | 44 | – | – | – | – | –
COc1cccc(CN2CCN(Cc3[nH]c4ccccc4c3C)CC2CCO)c1 (stereo not drawn) | 43 | · | · | · | · | –
O=C(NC1=NCCS1)c1ccc(Cl)c(S(=O)(=O)N2CCCCC2)c1 | · | – | – | – | · | ·
SMILES | FGF22 binding | PglD inh | Cneo AK release | PGC1a acetyl inh | Ecoli rRNA inh | Vif inh
COc1cccc(-c2nnc(SC(C(=O)c3c[nH]c4ccccc34)c3ccccc3)n2C)c1 (stereo not drawn) | 43 | · | · | · | – | –
O=C1/C(=C/c2ccccn2)SC(=S)N1CCc1ccccc1 | 1.6 | · | · | · | – | –
O=[N+]([O-])c1nn(-c2cccc(Cl)c2)n(O)c1=NCc1cccnc1 | – | · | · | · | – | –
CC(=O)Nc1ccc(/C=N/Nc2nc3ccccc3s2)cc1 | – | – | – | – | – | –
COc1ccccc1CNC(=O)CSC1=NCCS1 | – | – | – | – | – | 58.3
C[C@@H]1CCCCO[C@@H](CN(C)Cc2ccc(Cl)c(Cl)c2)[C@@H](C)CN([C@@H](C)CO)C(=O)c2cc(NC(=O)C3CCCCC3)ccc2O1 | – | – | – | – | – | ·
O=C(Nc1ccccc1N1CCOCC1)c1cc(-c2ccncc2)nc2ccccc12 | – | – | – | – | · | –
Cn1c(NC(=O)c2ccc(Cl)cc2)cc(=O)n(C)c1=O | 44 | · | · | · | – | –
O=C(NCC1CCCO1)c1ccc(Cl)c(S(=O)(=O)Nc2ccccc2)c1 (stereo not drawn) | – | – | – | – | – | –
COc1cccc(-c2cn(CC[C@@H]3CC[C@H](NC(C)=O)[C@H](CO)O3)nn2)c1 | – | – | – | – | – | ·
COc1ccc(/C=N/NC(=O)c2c(C)nnn2-c2nonc2N)cc1OC | 43 | · | · | · | – | –
O=C1C=CCCN1C(=O)/C=C/c1ccccc1Cl | – | · | – | 73.0 | · | ·
CC1Cc2ccccc2N1C(=O)CNCCCN(C)C (stereo not drawn) | · | – | – | – | · | –
CN(C)C(=O)[C@@H]1[C@@H](CO)[C@@H]2Cn3c(ccc(C4=CCCC4)c3=O)[C@H]1N2CC1CC1 | · | – | – | · | – | ·
CN(Cc1cc(=O)n2ccsc2n1)c1ccccc1 | 44 | · | · | · | – | –
COc1ccc(CC(=O)NCc2nnc(SCc3ccc([N+](=O)[O-])cc3)n2C)cc1 | – | – | – | – | – | –
Cc1ccccc1C(=O)NNC(=S)NC(=O)COc1ccccc1 | – | · | · | – | -22 | –
O=C(/C=C\Nc1ccc2c(c1)OCO2)c1cccs1 | – | – | – | – | – | 66
COC(=O)c1ccc(NC(=O)c2cccc(C)c2[N+](=O)[O-])cc1 | – | – | – | – | -22 | –
CN(C)CCN=Cc1c(O)n(Cc2ccccc2)c(=O)c2ccccc12 | – | – | – | – | -24 | –
O=S(=O)(c1ccc(S(=O)(=O)N(Cc2cccs2)CC2CCCO2)cc1)N1CCCCC1 (stereo not drawn) | · | – | – | – | · | –
